Experimental data collected from several papers.
Each line is one published result; the experiments were not run side by side. ≈ marks a conversion by molar mass, not a printed value.

With CC(C(=O)NCCc1ccccc1)c1cccc(C(OC(=O)NCCc2ccccc2)c2ccccc2)c1 (stereo not drawn) the IC50 was 13000 nM (FM3A; cell growth or viability; 48 h).
CCCCCCCCCCOc1cc2c(O)c(C(=O)OCC)cnc2cc1OCC has an IC50 of under 5.7 nM (Plasmodium falciparum; parasite growth, SYBR Green; DD2; blood stage).
For CCc1nc2nc(C)cc(Nc3cc(C)cc(C)c3)n2n1, the EC50 was 96.5 nM (Plasmodium falciparum; parasite growth, SYBR Green; 3D7).
With C[C@]1(O)CC[C@@]2(C)[C@@H](CC[C@@H]3[C@@H]2CC[C@]2(C)[C@@H]([N+](=O)[O-])CC[C@@H]32)C1 the ED50 was over 100 mg/kg (6 Hz seizures; mouse; intraperitoneal).
CC(C(=O)NCC1CCCCC1)c1cccc(C(OC(=O)NCC2CCCCC2)c2ccccc2)c1 (stereo not drawn) gave an IC50 of 11000 nM (L1210; cell growth or viability; 48 h).
N.N.[Cl][Pt][Cl] gave a GI50 of 6.8 µg/mL (COLO 205; cell growth or viability, ATP luminescence).
c1csc(-c2nnc3sc(Cc4ccc5c(c4)CCCC5)nn23)c1 has an EC50 of over 12500 nM (Plasmodium falciparum; parasite growth, SYBR Green; 3D7; 72 h).
The IC50 of CC(C(=O)NCc1ccccc1)c1cccc(C(OC(=O)NCc2ccccc2)c2ccccc2)c1 (stereo not drawn) is reported as 14000 nM (FM3A; cell growth or viability; 48 h).
Cc1cc(NC2Cc3cc(F)c(F)cc3C2)n2nc(C(C)(F)F)nc2n1 gave an EC50 of 21 nM (Plasmodium falciparum; parasite growth; HB3; drug-resistant strain, blood stage).
For CCOc1cccc(=O)c2c(C)n(Cc3ccc(Cl)cc3)c(C)c12, the EC50 was 590 nM (Plasmodium falciparum; parasite growth, SYBR Green; 3D7).
With Nc1ccc(C(=O)O)c(O)c1 the MIC was 0.125 µg/mL (≈ 0.816 µM) (Mycobacterium tuberculosis variant bovis; microbial growth; BCG).
The EC50 of COCc1ccccc1C(=O)NCCOc1cc(C)cc(C)c1 is reported as 96.3 nM (Plasmodium falciparum; parasite growth, SYBR Green; 3D7).
With C[C@]12CC[C@@H](O)C[C@@H]1CC[C@@H]1[C@@H]2CC[C@]2(C)[C@@H]([N+](=O)[O-])CC[C@@H]12 the ED50 was 5.3 mg/kg (6 Hz seizures; mouse; intraperitoneal).
The EC50 of CC(=O)c1c(Cc2ccccc2Cl)c[nH]c1C is reported as 140 nM (Plasmodium falciparum; parasite growth, SYBR Green; 3D7).
The MIC of CO[C@H]1/C=C/O[C@@]2(C)Oc3c(C)c(O)c4c(O)c(c(/C=N/N5CCN(C)CC5)c(O)c4c3C2=O)NC(=O)/C(C)=C\C=C\[C@H](C)[C@H](O)[C@@H](C)[C@@H](O)[C@@H](C)[C@H](OC(C)=O)[C@@H]1C is reported as 0.78 µg/mL (≈ 0.948 µM) (Mycolicibacterium aurum; microbial growth, agar dilution).
